Legend:
fMet-Leu-Phe receptor [1] = target: T1, fMet-Leu-Phe receptor (Homo sapiens, UniProt P21462); assay: Binding affinity towards fMLF receptor using human neutrophils
T1 sequence (P21462 whole entry): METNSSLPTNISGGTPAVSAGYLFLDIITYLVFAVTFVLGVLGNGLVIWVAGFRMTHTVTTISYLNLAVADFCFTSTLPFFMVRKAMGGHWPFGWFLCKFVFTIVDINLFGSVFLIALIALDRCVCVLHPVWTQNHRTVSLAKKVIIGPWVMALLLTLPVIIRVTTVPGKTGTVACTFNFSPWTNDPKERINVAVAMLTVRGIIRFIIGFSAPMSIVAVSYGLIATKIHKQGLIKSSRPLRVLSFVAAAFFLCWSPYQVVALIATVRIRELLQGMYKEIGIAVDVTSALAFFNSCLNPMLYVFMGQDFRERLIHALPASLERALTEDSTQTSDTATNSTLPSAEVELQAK
In short: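 Competition binding on human neutrophils: the peptide displaces tritiated fMLF from the fMLF receptor. Values are mean ± SE of 2–3 independent experiments.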

fMet-Leu-Phe receptor [2] = target: T1, fMet-Leu-Phe receptor; assay: Antagonistic activity was determined by measuring the ability to inhibit superoxide production (stimulated by fMLF) using human neutrophils; assay type: functional
In short: (§1)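 Human neutrophils stimulated with fMLF, with the peptide present. Antagonism is the inhibition of fMLF-driven superoxide production, read as cytochrome C reduction. Values are mean ± SE of 2–3 independent experiments.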

fMet-Leu-Phe receptor [3] = target: T1, fMet-Leu-Phe receptor; assay: Agonistic activity was determined by measuring the ability to induce superoxide production(as measured by reduction of cytochrome C) using human neutrophils; NA= No activity at 30 uM; assay type: functional
In short: (§2)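 Human neutrophils; agonist read-out is superoxide generation induced by the peptide, followed as cytochrome C reduction. Values are mean ± SE of 2–3 independent experiments.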

fMet-Leu-Phe receptor [4] = target: T1, fMet-Leu-Phe receptor; assay: Agonistic activity was determined by measuring the ability to induce superoxide production(as measured by reduction of cytochrome C) using human neutrophils; assay type: functional; in short: as §2
[5] = Agonistic activity was determined by measuring the compound's ability to induce superoxide production(as measured by reduction of cytochrome C) using human neutrophils; assay type: functional; in short: as §2
Homo sapiens [6] = species: Homo sapiens; assay: Antagonistic activity was determined by measuring the compound's ability to inhibit superoxide production (stimulated by fMLF) using human neutrophils; NA= No activity at 30 uM; assay type: functional, organism-based; in short: as §1
Homo sapiens [7] = species: Homo sapiens; assay: Agonistic activity was determined by measuring the compound's ability to induce superoxide production(as measured by reduction of cytochrome C) using human neutrophils; NA= No activity at 30 uM.; assay type: functional, organism-based; in short: as §2

Row | SMILES | IC50 (fMet-Leu-Phe receptor [1]) [nM] | IC50 (fMet-Leu-Phe receptor [2]) [nM] | EC50 (fMet-Leu-Phe receptor [3]) | EC50 (fMet-Leu-Phe receptor [4]) [nM] | EC50 [5] [nM] | IC50 (Homo sapiens [6]) | EC50 (Homo sapiens [7])
1 | CC(C)C[C@@H](NC(=O)[C@H](Cc1ccccc1)NC(=O)[C@@H](CC(C)C)NC(=O)[C@H](Cc1ccccc1)NC(=O)Nc1ccccc1)C(=O)N[C@@H](Cc1ccccc1)C(=O)O | 50 | 500 | Not Active | – | – | – | –
2 | CCCCNC(=O)N[C@@H](CCSC)C(=O)N[C@@H](CC(C)C)C(=O)N[C@@H](Cc1ccccc1)C(=O)O | 300 | – | – | 300 | – | – | –
3 | C=C(C)NC(=O)N[C@@H](CCSC)C(=O)N[C@@H](CC(C)C)C(=O)N[C@@H](Cc1ccccc1)C(=O)O | 300 | – | – | – | 400 | – | –
4 | CCCNC(=O)N[C@@H](CCSC)C(=O)N[C@@H](CC(C)C)C(=O)N[C@@H](Cc1ccccc1)C(=O)O | 2000 | 3000 | Not Active | – | – | – | –
5 | CSCC[C@H](NC(=O)Nc1ccc(C)cc1)C(=O)N[C@@H](CC(C)C)C(=O)N[C@@H](Cc1ccccc1)C(=O)O | 2 | – | – | 2 | – | Not Active | –
6 | CSCC[C@H](NC(=O)Nc1ccc(Cl)cc1)C(=O)N[C@@H](CC(C)C)C(=O)N[C@@H](Cc1ccccc1)C(=O)O | 2 | – | – | 1 | – | Not Active | –
7 | CSCC[C@H](NC(=O)NCC(C)C)C(=O)N[C@@H](CC(C)C)C(=O)N[C@@H](Cc1ccccc1)C(=O)O | 1000 | 4000 | Not Active | – | – | – | –
8 | CC(C)C[C@@H](NC(=O)[C@H](Cc1ccccc1)NC(=O)[C@@H](CC(C)C)NC(=O)[C@H](Cc1ccccc1)NC(=O)NC12CC3CC(CC(C3)C1)C2)C(=O)N[C@@H](Cc1ccccc1)C(=O)O | 20 | 300 | Not Active | – | – | – | –
9 | CSCC[C@H](NC(=O)NC(C)(C)C)C(=O)N[C@@H](CC(C)C)C(=O)N[C@@H](Cc1ccccc1)C(=O)O | 3000 | 2000 | Not Active | – | – | – | –
10 | CC(C)C[C@@H](NC(=O)[C@H](Cc1ccccc1)NC(=O)[C@@H](CC(C)C)NC(=O)[C@H](Cc1ccccc1)NC(N)=O)C(=O)N[C@@H](Cc1ccccc1)C(=O)O | 800 | 100 | – | – | – | – | Not Active
11 | CSCC[C@H](NC(=O)NC12CC3CC(CC(C3)C1)C2)C(=O)N[C@@H](CC(C)C)C(=O)N[C@@H](Cc1ccccc1)C(=O)O | 900 | 2000 | – | – | – | – | –
12 | CSCC[C@H](NC(=O)Nc1cccc(C)c1)C(=O)N[C@@H](CC(C)C)C(=O)N[C@@H](Cc1ccccc1)C(=O)O | 100 | 1600 | – | 900 | – | – | –
13 | CSCC[C@H](NC(=O)NC(C)C)C(=O)N[C@@H](CC(C)C)C(=O)N[C@@H](Cc1ccccc1)C(=O)O | 2000 | 5000 | – | – | – | – | –
14 | CC(C)C[C@@H](NC(=O)[C@H](Cc1ccccc1)NC(=O)[C@@H](CC(C)C)NC(=O)[C@H](Cc1ccccc1)NC(=O)NC(C)C)C(=O)N[C@@H](Cc1ccccc1)C(=O)O | 200 | 500 | Not Active | – | – | – | –
15 | CNC(=O)N[C@@H](CCSC)C(=O)N[C@@H](CC(C)C)C(=O)N[C@@H](Cc1ccccc1)C(=O)O | 3000 | 2000 | Not Active | – | – | – | –
16 | CCNC(=O)N[C@@H](CCSC)C(=O)N[C@@H](CC(C)C)C(=O)N[C@@H](Cc1ccccc1)C(=O)O | 1000 | 3000 | Not Active | – | – | – | –
17 | CSCC[C@H](NC(=O)NCc1ccccc1)C(=O)N[C@@H](CC(C)C)C(=O)N[C@@H](Cc1ccccc1)C(=O)O | 800 | 600 | – | – | – | – | –
18 | CSCC[C@H](NC(N)=O)C(=O)N[C@@H](CC(C)C)C(=O)N[C@@H](Cc1ccccc1)C(=O)O | 2000 | – | – | 3000 | – | – | –
19 | CCCCNC(=O)N[C@@H](Cc1ccccc1)C(=O)N[C@H](CC(C)C)C(=O)N[C@@H](Cc1ccccc1)C(=O)N[C@H](CC(C)C)C(=O)N[C@@H](Cc1ccccc1)C(=O)O | 300 | 600 | Not Active | – | – | – | –
20 | Cc1cccc(NC(=O)N[C@@H](Cc2ccccc2)C(=O)N[C@H](CC(C)C)C(=O)N[C@@H](Cc2ccccc2)C(=O)N[C@H](CC(C)C)C(=O)N[C@@H](Cc2ccccc2)C(=O)O)c1 | 200 | 20 | Not Active | – | – | – | –
21 | CSCC[C@H](NC(=O)Nc1ccccc1)C(=O)N[C@@H](CC(C)C)C(=O)N[C@@H](Cc1ccccc1)C(=O)O | 30 | – | – | 40 | – | Not Active | –
22 | COc1ccc(NC(=O)N[C@@H](CCSC)C(=O)N[C@@H](CC(C)C)C(=O)NC(Cc2ccccc2)C(=O)O)cc1 (stereo not given in full) | 2 | – | – | 1 | – | Not Active | –

From ChEMBL document CHEMBL1129753, “N-terminus urea-substituted chemotactic peptides: new potent agonists and antagonists toward the neutrophil fMLF receptor” (J Med Chem, 1996)
